How the values were obtained:
Assay type in all cases: functional, cell-based
Conditions in all cases: Homo sapiens
DLD-1 = assay: Compound was evaluated for cytotoxicity against DLD-1(colon) cell line
SK-MEL-28 = assay: Compound was evaluated for cytotoxicity against SK-MEL-28 (melanoma) cell line
SNB-7 = assay: Compound was evaluated for cytotoxicity against SNB-7 (CNS) cell line
CAKI-1 = assay: Compound was evaluated for cytotoxicity against CAKI-1(renal) cell line
NCI-H23 = assay: Compound was evaluated for cytotoxicity against NCI-H23 (lung) cell line
CCRF-CEM = assay: Compound was evaluated for cytotoxicity against CCRF-CEM (leukemia) cell line
How it was run: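 Human leukemia CEM cells grown in culture and exposed to the nucleosides. In one set of runs the adenosine deaminase inhibitor 2′-deoxycoformycin was also present during the incubation.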

Structure (SMILES)	IC50 (DLD-1) [µM]	IC50 (SK-MEL-28) [µM]	IC50 (SNB-7) [µM]	IC50 (CAKI-1) [µM]	IC50 (NCI-H23) [µM]	IC50 (CCRF-CEM) [µM]
Nc1nc(N)c2ncn(C3SC(CO)C(O)C3O)c2n1 (centres undefined)	> 25	0.34	1	20	> 25	0.34
Nc1nc(F)nc2c1ncn2[C@H]1S[C@H](CO)[C@@H](O)[C@@H]1O	> 100	> 100	> 100	20	> 100	> 130
Nc1nc(F)nc2c1ncn2[C@@H]1S[C@H](CO)[C@@H](O)[C@@H]1O	> 90	> 90	> 90	10	> 90	30
Nc1nc(O)c2ncn(C3SC(CO)C(O)C3O)c2n1 (centres undefined)	> 20	1.1	1.1	14	> 20	0.57

Reference: ChEMBL document CHEMBL1131122, “Synthesis and biological activity of certain 4'-thio-D-arabinofuranosylpurine nucleosides” (J Med Chem, 1998)
